Test [1] concerns TMPD-induced peritonitis in Balb/c mice. The experiment in a line: Mouse TMPD peritonitis. To be noted: prophylactic oral b.i.d. It counts as in vivo. The method, boiled down:
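Female Balb/c mice (5 per group) were dosed orally b.i.d. from day −1 with test compound in 0.5% MC/0.5% Tween80, or vehicle. On day 0 they were injected i.p. with 0.5 mL TMPD; naive mice were controls. Peritoneal lavage (HBSS, 2% FBS) supernatants were assayed for CCL2 by ELISA. Inflammatory monocytes were counted by flow (live/dead, CD11b, Ly6C, Ly6G). ISGs were measured by qPCR (2−ΔΔCt vs HPRT, triplicates), averaged and normalized to naive = 100%.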

The target of another test is T1, TLR8 (Homo sapiens, UniProt Q9NR97).
T1 sequence (Q9NR97 27-1041): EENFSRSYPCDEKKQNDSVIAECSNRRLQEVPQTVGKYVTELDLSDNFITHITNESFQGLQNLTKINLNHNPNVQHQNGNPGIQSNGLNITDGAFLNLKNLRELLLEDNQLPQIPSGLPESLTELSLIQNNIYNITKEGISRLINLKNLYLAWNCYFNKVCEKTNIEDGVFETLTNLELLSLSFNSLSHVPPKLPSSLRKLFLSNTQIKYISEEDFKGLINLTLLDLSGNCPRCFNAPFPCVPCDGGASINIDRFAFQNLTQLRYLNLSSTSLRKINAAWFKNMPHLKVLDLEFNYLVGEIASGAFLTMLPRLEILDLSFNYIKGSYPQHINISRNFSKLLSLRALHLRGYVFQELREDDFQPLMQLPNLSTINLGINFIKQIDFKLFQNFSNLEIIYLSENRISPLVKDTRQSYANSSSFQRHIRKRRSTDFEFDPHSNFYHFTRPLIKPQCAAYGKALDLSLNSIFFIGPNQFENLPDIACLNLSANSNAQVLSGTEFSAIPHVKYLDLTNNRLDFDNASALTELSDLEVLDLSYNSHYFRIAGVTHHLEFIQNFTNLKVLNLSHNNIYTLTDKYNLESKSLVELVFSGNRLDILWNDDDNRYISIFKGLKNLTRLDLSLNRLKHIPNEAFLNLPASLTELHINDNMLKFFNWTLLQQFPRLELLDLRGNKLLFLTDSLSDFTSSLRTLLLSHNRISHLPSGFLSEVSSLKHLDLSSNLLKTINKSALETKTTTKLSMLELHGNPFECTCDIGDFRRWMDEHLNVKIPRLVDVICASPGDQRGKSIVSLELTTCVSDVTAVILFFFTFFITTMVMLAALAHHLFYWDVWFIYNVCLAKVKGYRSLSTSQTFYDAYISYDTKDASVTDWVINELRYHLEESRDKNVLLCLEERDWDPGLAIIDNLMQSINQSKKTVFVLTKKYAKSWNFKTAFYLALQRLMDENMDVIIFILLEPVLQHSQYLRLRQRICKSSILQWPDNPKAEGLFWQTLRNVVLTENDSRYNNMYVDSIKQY
The experiment in a line: Human whole blood assay, ssRNA-TNF. The test is classed as cell-based. Put shortly:
(§1)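 Fresh human blood or 129/Sv mouse blood was taken into citrate and diluted 1:1 with RPMI1640. It was pre-incubated 30 min at 37°C, 5% CO2 with increasing concentrations of test compound or 0.25% v/v DMSO (final). Blood was then stimulated with TLR agonists at doses from earlier work, or with R848 (3 μM), and cytokines were quantified. Viability was checked by ATPlite luminescence.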

The target of the next test is TLR2/6 (Homo sapiens, UniProt O60603+Q9Y2C9). Put plainly: Ramos Blue reporter B cell line, FSL-1 stimulation. The test is classed as cell-based. To be noted: Ramos cells; up to 10 μM; n = 4, data not shown. The method, boiled down:
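Ramos Blue B reporter cells were pre-treated 30 min at 37°C, 5% CO2 with increasing concentrations of test compound or 0.25% v/v DMSO. They were then stimulated with the respective agonist, and reporter activity was read.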

The target of a further test is T2, TLR7 (Homo sapiens, UniProt Q9NYK1).
T2 sequence (Q9NYK1 27-1049): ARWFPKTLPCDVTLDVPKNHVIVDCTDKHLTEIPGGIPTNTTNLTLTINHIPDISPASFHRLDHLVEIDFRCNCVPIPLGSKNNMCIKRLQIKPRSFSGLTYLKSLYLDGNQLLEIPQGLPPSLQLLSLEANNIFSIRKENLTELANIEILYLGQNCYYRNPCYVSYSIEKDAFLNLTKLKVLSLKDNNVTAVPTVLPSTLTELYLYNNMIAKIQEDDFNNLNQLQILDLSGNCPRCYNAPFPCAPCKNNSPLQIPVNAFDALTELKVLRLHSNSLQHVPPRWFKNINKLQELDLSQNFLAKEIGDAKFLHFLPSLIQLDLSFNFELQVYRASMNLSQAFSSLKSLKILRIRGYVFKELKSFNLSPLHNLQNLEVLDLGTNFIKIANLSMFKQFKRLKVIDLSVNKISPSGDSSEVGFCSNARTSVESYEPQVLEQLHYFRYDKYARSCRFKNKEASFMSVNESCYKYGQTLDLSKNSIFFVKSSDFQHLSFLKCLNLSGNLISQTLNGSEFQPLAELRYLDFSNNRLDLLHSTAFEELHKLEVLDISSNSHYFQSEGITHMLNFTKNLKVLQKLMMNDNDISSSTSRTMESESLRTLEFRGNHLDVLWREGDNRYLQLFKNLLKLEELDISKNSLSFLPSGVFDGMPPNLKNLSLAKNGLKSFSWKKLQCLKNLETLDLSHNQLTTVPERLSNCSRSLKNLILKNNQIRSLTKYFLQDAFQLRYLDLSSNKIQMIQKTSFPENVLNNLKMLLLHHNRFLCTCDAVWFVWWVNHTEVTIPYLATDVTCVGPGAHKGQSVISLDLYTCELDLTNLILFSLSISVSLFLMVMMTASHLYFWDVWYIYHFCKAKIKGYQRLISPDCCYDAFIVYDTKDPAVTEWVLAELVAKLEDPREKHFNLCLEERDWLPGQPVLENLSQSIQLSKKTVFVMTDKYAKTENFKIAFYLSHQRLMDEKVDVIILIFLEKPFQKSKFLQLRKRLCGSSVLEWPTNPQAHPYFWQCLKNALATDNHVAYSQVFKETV
Put plainly: Human whole blood assay, ssRNA-IFN-α. It counts as cell-based. The method, boiled down: as §1

For orientation: IC50 means the concentration that inhibits the measured activity by half. Lower therefore signals greater potency in that assay.

Chain of TLR2/6 (O60603 21-784): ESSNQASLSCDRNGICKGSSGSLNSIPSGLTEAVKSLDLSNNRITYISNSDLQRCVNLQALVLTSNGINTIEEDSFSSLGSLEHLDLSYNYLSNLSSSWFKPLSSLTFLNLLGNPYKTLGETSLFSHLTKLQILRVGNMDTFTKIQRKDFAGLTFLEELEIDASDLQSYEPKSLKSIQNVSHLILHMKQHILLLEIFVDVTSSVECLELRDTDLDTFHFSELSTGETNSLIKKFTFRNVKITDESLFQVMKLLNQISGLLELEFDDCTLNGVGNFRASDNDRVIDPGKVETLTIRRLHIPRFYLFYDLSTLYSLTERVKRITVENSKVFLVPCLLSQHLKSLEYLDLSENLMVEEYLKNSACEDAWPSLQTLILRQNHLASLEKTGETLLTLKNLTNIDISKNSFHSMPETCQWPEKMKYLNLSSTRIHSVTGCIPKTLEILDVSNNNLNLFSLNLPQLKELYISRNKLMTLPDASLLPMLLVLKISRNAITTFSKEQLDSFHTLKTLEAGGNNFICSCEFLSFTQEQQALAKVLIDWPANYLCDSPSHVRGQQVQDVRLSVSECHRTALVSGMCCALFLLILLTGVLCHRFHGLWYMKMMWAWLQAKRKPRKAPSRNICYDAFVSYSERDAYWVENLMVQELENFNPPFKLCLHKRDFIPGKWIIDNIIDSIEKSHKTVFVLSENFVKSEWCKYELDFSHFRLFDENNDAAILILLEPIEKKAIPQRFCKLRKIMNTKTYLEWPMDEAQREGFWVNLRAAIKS
Chain of TLR2/6 (Q9Y2C9 32-796): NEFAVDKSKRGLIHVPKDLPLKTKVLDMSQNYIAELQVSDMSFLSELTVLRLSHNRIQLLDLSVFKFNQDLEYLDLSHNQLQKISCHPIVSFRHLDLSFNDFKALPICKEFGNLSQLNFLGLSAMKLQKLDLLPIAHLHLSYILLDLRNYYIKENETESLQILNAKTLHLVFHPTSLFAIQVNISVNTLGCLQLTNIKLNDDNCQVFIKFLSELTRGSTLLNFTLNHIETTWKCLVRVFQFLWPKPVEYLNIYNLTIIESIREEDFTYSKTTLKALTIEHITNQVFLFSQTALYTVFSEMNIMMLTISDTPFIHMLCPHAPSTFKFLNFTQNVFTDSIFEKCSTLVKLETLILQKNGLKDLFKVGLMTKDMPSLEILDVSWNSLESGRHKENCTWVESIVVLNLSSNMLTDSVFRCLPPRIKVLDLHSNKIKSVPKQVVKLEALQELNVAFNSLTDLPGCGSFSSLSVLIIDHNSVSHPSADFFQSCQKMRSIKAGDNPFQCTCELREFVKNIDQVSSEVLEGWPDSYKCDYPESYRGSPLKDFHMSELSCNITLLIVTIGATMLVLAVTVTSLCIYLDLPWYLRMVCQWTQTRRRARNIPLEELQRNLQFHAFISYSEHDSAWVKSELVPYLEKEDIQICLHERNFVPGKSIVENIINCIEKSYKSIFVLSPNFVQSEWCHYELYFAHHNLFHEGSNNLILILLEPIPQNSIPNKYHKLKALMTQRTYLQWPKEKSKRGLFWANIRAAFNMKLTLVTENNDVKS

As for `Cc1cc(N2CCc3c(c(C)nn3CC34CCC(NC(=O)[C@@H]5COCCN5)(CC3)CC4)C2)c2cnn(C)c2n1` [MHV370, (S)-N-(4-((5-(1,6-dimethyl-1H-pyrazolo[3,4-b]pyridin-4-yl)-3-methyl-4,5,6,7-tetrahydro-1H-pyrazolo[4,3-c]pyridin-1-yl)methyl)bicyclo[2.2.2]octan-1-yl)morpholine-3-carboxamide], in test [1], the “ex vivo stimulated PD marker CD69 in peripheral blood” value is “reduced in peripheral blood of mice in a dose-dependent manner”; the “panel of ISGs in peritoneal cells and blood” value was “dose-dependently suppressed”. For the same compound, the “inflammatory monocytes and CCL2 in the peritoneum” value in test [1] (day 7) was “dose-dependent reduction”. At TLR8, this compound gave an IC50 of 31 ± 4.4 nM. Further, the “interference with TLR2/6-driven activity” value on TLR2/6 is recorded as “did not interfere”. The compound also displayed an IC50 on TLR7 of 8.4 ± 1 nM.

The values above are taken from article PMC10213863 (Cell Reports Medicine, 2023).
